High-throughput results (PubChem BioAssay)
Only some compounds are listed: those with a hit (about 1.5% of all), similar ones and a draw of the others.
GSIS activator – GLuc luminescence reporter in INS-1E cells, primary screen for activators of glucose-dependent secretion of insulin; INS-1E GLuc reporter insulin secretion, 2-3 h; activation, % at 16.6 µM; 0.61% of 370,000 active; AID 743287;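 active means lowest replicate activation of at least 40%, so every replicate reaches that level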
RAD52 anneal inh – RAD52 (human) annealing inhibition; P43351; recombinant RAD52 DNA annealing, FRET fluorescence; inhibition, % at 18.7 µM; 0.46% of 360,000 active; AID 651710;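 active means every replicate showing at least 50% inhibition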
Target sequence (P43351 whole entry, looked up): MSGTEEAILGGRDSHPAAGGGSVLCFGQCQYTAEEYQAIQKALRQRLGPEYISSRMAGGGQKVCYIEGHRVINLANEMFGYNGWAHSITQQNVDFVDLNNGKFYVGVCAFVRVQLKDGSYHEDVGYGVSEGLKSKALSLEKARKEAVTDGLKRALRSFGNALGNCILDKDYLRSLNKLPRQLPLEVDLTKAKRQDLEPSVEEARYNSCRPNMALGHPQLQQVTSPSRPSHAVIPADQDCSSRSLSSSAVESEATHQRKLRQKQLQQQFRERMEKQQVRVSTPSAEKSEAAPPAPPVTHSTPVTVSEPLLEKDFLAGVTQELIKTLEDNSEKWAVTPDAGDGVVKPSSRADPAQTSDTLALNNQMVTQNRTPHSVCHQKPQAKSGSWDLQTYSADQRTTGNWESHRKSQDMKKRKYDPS
ERAP1 HTS inh – blocks human ERAP1 aminopeptidase activity. inhibition, % at 10.7 µM. Q9NZ08. 0.15% of 340,000 active. AID 652197. recombinant ERAP1, Leu-AMC fluorescence, 60 min;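 active means mean replicate inhibition of at least 30%, or all replicates individually reaching that 30% level; inactive means mean below 30% and not every replicate reaching it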
AF4-AF9 inh – MLL-AF4/AF9 protein interaction inhibition | AlphaScreen, biotin-AF4 peptide binding to FLAG-AF9 | 0.47% of 350,000 active | AID 651704 | P42568 | inhibition, % at 10 µM;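 active means every replicate reaching a set inhibition limit, whatever the replicate mean, cut at about 25% in these data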
S100A4 inh HTS – inhibitors of human S100A4 binding to myosin IIA peptide | S100A4/TAMRA-MyoIIA peptide fluorescence polarization | inhibition, % at 10.7 µM | 0.14% of 360,000 active | AID 652163;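 active means mean inhibition of at least 70% across replicates, with every replicate also reaching that level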
Target sequence (P26447 whole entry, looked up): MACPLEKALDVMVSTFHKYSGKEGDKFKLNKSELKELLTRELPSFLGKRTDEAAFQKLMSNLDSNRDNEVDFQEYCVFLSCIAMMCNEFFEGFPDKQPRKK
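Test system: S100A4 monomer protein; Medium: HEPES pH 7.2 with CaCl2, KCl, NaCl, DTT, Triton; Probe or stimulus: TAMRA-labelled myosin IIA heavy-chain peptide probe, 5 nM; Doses: one dose per compound; Times: polarization read 5 min after assay mix addition, stable 5–60 min; Benchmarks: neutral control DMSO, positive control TFP.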
A number is an active result; . = inactive; / = no result given; + = active, no number; ! = not confirmed by another sample.

SMILES	GSIS activator	RAD52 anneal inh	ERAP1 HTS inh	AF4-AF9 inh	S100A4 inh HTS
C[C@H]1CCCCO[C@@H](CN(C)C(=O)Nc2ccc(F)cc2)[C@@H](C)CN([C@@H](C)CO)C(=O)c2cc(NC(=O)c3ccccc3)ccc2O1	.	.	.	.	.
Cc1ccc(-n2cc(CNCCc3ncc(C)[nH]3)c(-c3ccc(F)cc3)n2)cc1	.	.	.	28	.
Cc1nc(N2CCOCC2)nc(N2CCCC2)c1[N+](=O)[O-]	53.1	/	/	/	/
C[C@H](CO)N1C[C@H](C)[C@H](CN(C)C(=O)Nc2ccccc2)Oc2ccc(NC(=O)CCCCCC(=O)Nc3ccccc3N)cc2C1=O	.	.	.	.	.
O=C(Nc1ccccc1F)N[C@@H]1CC[C@H](CCNC(=O)C2CCC2)O[C@@H]1CO	.	.	.	.	.
C[C@@H]1CN([C@@H](C)CO)C(=O)Cc2cc(N(C)C)ccc2O[C@H]1CN(C)Cc1ccccc1	.	.	.	.	.
Cc1ccc(NC(=O)CNC(=O)c2sc3ccccc3c2Cl)nc1	70.1	.	.	.	.
O=C(Nc1ccc(C(=O)N2CCCC2)cc1)c1cccc(C(F)(F)F)c1	48	.	.	.	.
COCc1cc(C)nc(Sc2nc3c(c(=O)n(C)c(=O)n3C)n2C)c1C#N	.	.	31	.	.
COc1ccc(NC(=O)N2[C@@H]3CNC[C@H]2C3c2ccc(-c3cccc(OC)c3)cc2)cc1 (stereo not given in full)	.	.	.	.	.
O=[N+]([O-])c1ccc2nc(SCc3cn4ccccc4n3)[nH]c2c1	.	.	.	.	.
CCCNC(=O)N1CC2(CCN(C(=O)C3CCCCC3)CC2)c2c([nH]c3cc(OC)ccc23)[C@@H]1CO	.	.	.	.	.
CO[C@H]1CN(C)C(=O)c2cc(NC(C)=O)ccc2OC[C@@H](C)N(Cc2ccccn2)C[C@H]1C	.	.	.	.	.
O=C(O)c1ccc(-c2nc(-c3ccccc3)c(-c3cccs3)[nH]2)cc1	53	.	.	.	.
COc1cccc(NC(=O)N2[C@@H]3CNC[C@H]2C3c2ccc(/C=C/c3ccccc3)cc2)c1 (stereo not given in full)	.	54!	.	.	.
COc1ccc(NC(=O)N(C)C[C@@H]2OCCCC[C@H](C)Oc3ccc(NC(=O)Nc4ccc(C(F)(F)F)cc4)cc3C(=O)N([C@@H](C)CO)C[C@H]2C)cc1	.	.	.	.	.
CCN1CCN(c2ccc(S(=O)(=O)N3CCCCC3)cc2NC(=O)c2cccc(C)c2[N+](=O)[O-])CC1	.	.	.	.	.
CC(=O)Nc1ccc(NC(=O)C(C)OC(=O)CCCN=C2NS(=O)(=O)c3ccccc32)cc1 (stereo not given)	.	.	.	.	136
COc1ccc(S(=O)(=O)N2CCCCC2)cc1NC(=O)C1CC1C (stereo not given)	40.5	.	.	.	.
O=C(NCc1ccccc1F)c1cc(=O)[nH]c2ccccc12	.	.	.	.	.
CC(C)C#Cc1cnc2c(c1)C(=O)N([C@@H](C)CO)C[C@@H](C)[C@H](CN(C)Cc1cncnc1)O2	.	.	.	.	.
Cc1ccc(S(=O)(=O)NC2CCN(Cc3cccc(OCCO)c3)CC2)cc1	/	51	.	.	.
O=S(=O)(O)c1cc(O)c2ccc(Nc3ccccc3)cc2c1	/	.	40	.	.
C[C@H](CO)N1C[C@H](C)[C@@H](CN(C)C(=O)Nc2ccc(F)cc2)Oc2ccc(NS(=O)(=O)c3cccs3)cc2C1=O	.	.	.	.	.
CCOc1ccc(CCNC(=O)COC(=O)/C=C/c2ccc(OC)c(OC)c2)cc1OCC	.	.	.	.	.
SMILES	GSIS activator	RAD52 anneal inh	ERAP1 HTS inh	AF4-AF9 inh	S100A4 inh HTS
COC(=O)/C(=N/Nc1ccccc1)N1CCCc2ccccc21	.	.	.	37	.
O=C(/C(=N/N=C/c1ccc(O)c(O)c1)c1ccccc1)c1ccccc1	.	.	.	35.5	.
C[n+]1cccc(C(=O)NCC2CCCO2)c1 (stereo not given)	.	.	99	.	.
Cc1ccc(CC2S/C(=N/c3ccccn3)NC2=O)cc1 (stereo not given)	58.1	/	/	/	/
C[C@@H]1CC=CC[C@@H](c2cccc(Cl)c2)NC(=O)[C@H](C)N(C)C(=O)c2ccccc2O1 (mixture of isomers)	.	/	/	/	/
C[C@H]1CN([C@@H](C)CO)S(=O)(=O)c2ccc(/C=C/c3ccccc3)cc2O[C@H]1CN(C)CC1CC1	.	.	.	29	.
C=C1C(=O)C23C(O)C1CCC2C12CCCC(C)(COC(C)=O)C1C(O)C3(O)OC2 (stereo not given)	162	.	.	.	.
COCCNc1nc(NC(C)C)nc2ccsc12	82	.	.	.	.
CC(C)[C@H]1COCc2cn(nn2)CCC[C@@H](C)C(=O)N1	.	/	/	/	/
COc1ccc(N2CCN(CCCNC(=S)Nc3c(C)cccc3C)CC2)cc1	.	.	/	43	.
COC(=O)C1=C(C)NC(=S)NC1c1cccc(OC)c1 (stereo not given)	44	.	.	/	.
Cc1ccc(S(=O)(=O)Nc2ccc3c(c2)CC(=O)N([C@H](C)CO)C[C@@H](C)[C@@H](CN(C)C(=O)Nc2c(C)noc2C)O3)cc1	.	.	.	.	.
CCCC#Cc1cnc2c(c1)C(=O)N([C@@H](C)CO)C[C@H](C)[C@@H](CN(C)C(=O)NCCC)O2	.	.	.	.	.
CCOc1ccccc1NC(=O)C(CC)Sc1nc2ccncc2[nH]1 (stereo not given)	.	.	.	.	.
COc1ccc(NC(=O)Nc2ccc3c(c2)C(=O)N([C@H](C)CO)C[C@H](C)[C@H](CN(C)C(=O)Nc2ccc4c(c2)OCO4)OCCCC[C@H](C)O3)cc1	.	.	.	.	.
CCOc1ccc(CCNC(=O)COC(=O)COc2ccc(Br)cc2)cc1OCC	69	.	.	.	.
CC(=O)N1N=C(c2ccc(Br)cc2)OC1(C)CC(=O)Nc1ccccc1 (stereo not given)	57.4	/	/	/	/
C[C@H](CO)N1C[C@H](C)[C@@H](CN(C)C(=O)Cc2ccccn2)Oc2ncc(C#CC3CC3)cc2C1=O	.	.	.	.	.
COc1ccc(-n2c3c(c(=O)[nH]c2=O)C(NS(=O)(=O)c2ccc(Cl)cc2)(C(F)(F)F)C(=O)N3)cc1 (stereo not given)	55	.	.	.	.
COc1ccc(NC(=O)N2CCCCN3[C@H](CO)[C@H](c4ccc(-c5ccccc5F)cc4)[C@H]3C2)cc1	.	57	.	.	.
CCCC[C@@H]1CNCCN1CCc1cc(C(F)(F)F)cc(C(F)(F)F)c1	.	.	.	.	.
CN(N=Nc1ccc([N+](=O)[O-])cc1)c1ccccc1	.	.	.	.	.
O=C(c1ccco1)N1N=C(C2CCCCC2)CC1(O)C(F)(F)F (stereo not given)	51.9	.	.	.	.
